Experimental data reported in ChEMBL document CHEMBL2169868, “Flavone-based novel antidiabetic and antidyslipidemic agents” (J Med Chem, 2012).

Columns and labels:
[1] = Mean residence time in Sprague-Dawley rat at 2.5 mg/kg, iv by LC-MS/MS method; type: ADME, organism-based; parameters: dose 2.5 mg/kg, route intravenous; details: in vivo
In short: (§1)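 Male Sprague−Dawley rats given a single 2.5 mg/kg iv dose; one formulation was DMF/PG/water (2:4:4), 0.2 μ filtered. Blood drawn from 0.08 to 48 h. Plasma assayed by LC-MS/MS with linear range 0.78−400 ng/mL.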

[2] = Plasma clearance in Sprague-Dawley rat at 2.5 mg/kg, iv by LC-MS/MS method; type: ADME, organism-based; parameters: dose 2.5 mg/kg, route intravenous; in short: as §1
[3] = Plasma clearance in Sprague-Dawley rat at 25 mg/kg, po by LC-MS/MS method; type: ADME, organism-based; parameters: dose 25 mg/kg, route oral
In short: (§2)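 Male Sprague−Dawley rats given a single 25 mg/kg oral dose (aqueous 0.5% methyl cellulose suspension for one compound). Blood drawn from 0.08 to 48 h. LC-MS/MS, linear range 0.78−400 ng/mL.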

[4] = Cmax in Sprague-Dawley rat at 25 mg/kg, po by LC-MS/MS method; type: ADME, organism-based; parameters: dose 25 mg/kg, route oral; details: in vivo; in short: as §2
Syrian golden hamster [5] = test: Reduction in body weight in high fructose and high-fat diet fed dyslipidemic Syrian golden hamster model at 10 mg/kg/day, po for 7 days; type: functional, Mesocricetus auratus; parameters: scale not given: the % may be the effect or the level left
In short: (§3)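 HFD-fed Syrian golden hamsters, six per group, fed a high-fructose diet. Oral dosing in 1% gum acacia for 7 days. Sham group received vehicle. Plasma TG was measured and body weight tracked. Results given as % change versus HFD control.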

Syrian golden hamster [6] = test: Antidyslipidemic activity in high fructose and high-fat diet fed dyslipidemic Syrian golden hamster model assessed as increase in HDL-cholesterol level at 100 mg/kg/day, po for 7 days; type: functional, Mesocricetus auratus
In short: (§4)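 Syrian golden hamsters fed high-fructose high-fat diet; oral dosing in 1% gum acacia at 10, 30, 100 mg/kg (or 25 mg/kg) for 7 days, sham control given vehicle; plasma TG, cholesterol, LDL-C, HDL-C, glycerol and NEFA (kits), lipoprotein lipase activity and body weight; % change versus HFD control, six hamsters per group.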

Syrian golden hamster [7] = test: Antidyslipidemic activity in high fructose and high-fat diet fed dyslipidemic Syrian golden hamster model assessed as reduction in LDL-cholesterol level at 100 mg/kg/day, po for 7 days; type: functional, Mesocricetus auratus; parameters: scale not given: the % may be the effect or the level left; in short: as §4
Syrian golden hamster [8] = test: Antidyslipidemic activity in high fructose and high-fat diet fed dyslipidemic Syrian golden hamster model assessed as reduction in cholesterol level at 100 mg/kg/day, po for 7 days; type: functional, Mesocricetus auratus; parameters: scale not given: the % may be the effect or the level left; in short: as §4
Syrian golden hamster [9] = test: Antidyslipidemic activity in high fructose and high-fat diet fed dyslipidemic Syrian golden hamster model assessed as reduction in triglyceride level at 100 mg/kg/day, po for 7 days; type: functional, Mesocricetus auratus; parameters: scale not given: the % may be the effect or the level left; in short: as §3
Syrian golden hamster [10] = test: Antidyslipidemic activity in high fructose and high-fat diet fed dyslipidemic Syrian golden hamster model assessed as reduction in LDL-cholesterol level at 30 mg/kg/day, po for 7 day, po; type: functional, Mesocricetus auratus; parameters: scale not given: the % may be the effect or the level left; in short: as §4
Syrian golden hamster [11] = test: Antidyslipidemic activity in high fructose and high-fat diet fed dyslipidemic Syrian golden hamster model assessed as reduction in triglyceride level at 30 mg/kg/day, po for 7 day, po; type: functional, Mesocricetus auratus; parameters: scale not given: the % may be the effect or the level left; in short: as §3
Syrian golden hamster [12] = test: Antidyslipidemic activity in high fructose and high-fat diet fed dyslipidemic Syrian golden hamster model assessed as reduction in LDL-cholesterol level at 10 mg/kg/day, po for 7 day, po; type: functional, Mesocricetus auratus; parameters: scale not given: the % may be the effect or the level left; in short: as §4
Syrian golden hamster [13] = test: Antidyslipidemic activity in high fructose and high-fat diet fed dyslipidemic Syrian golden hamster model assessed as reduction in LDL-cholesterol level at 10 to 100 mg/kg/day for 7 days; type: functional, organism-based; details: Mesocricetus auratus; in short: as §4
Syrian golden hamster [14] = test: Antidyslipidemic activity in high fructose and high-fat diet fed dyslipidemic Syrian golden hamster model assessed as reduction in cholesterol level at 25 mg/kg/day for 7 days; type: functional, Mesocricetus auratus; parameters: scale not given: the % may be the effect or the level left
Syrian golden hamster [15] = test: Antidyslipidemic activity in high fructose and high-fat diet fed dyslipidemic Syrian golden hamster model assessed as reduction in triglyceride level at 10 mg/kg/day, po for 7 day, po; type: functional, Mesocricetus auratus; parameters: scale not given: the % may be the effect or the level left; in short: as §4
Mus musculus [16] = test: Antidiabetic activity in po dosed diabetic C57BL/KsJ db/db mouse model assessed as reduction in postprandial glucose level in hyperglycemia measured 2 hrs post dose; type: functional
In short: (§5)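 db/db mice (C57BL/KsJ, 12−18 weeks, 40−50 g; selected by glucose 200−350 mg/dL) dosed orally daily for 10 consecutive days at 1, 3, 10, 25 or 50 mg/kg; postprandial blood glucose profile recorded on day 6 with food access interrupted; mean % change versus vehicle in 5 animals per group; Student t test.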

Mus musculus [17] = test: Antidiabetic activity in diabetic C57BL/KsJ db/db mouse model assessed as reduction in postprandial glucose level in hyperglycemia at 25 mg/kg, po measured 2 hrs post dose; type: functional; parameters: scale not given: the % may be the effect or the level left; in short: as §5
Mus musculus [18] = test: Antidiabetic activity in diabetic C57BL/KsJ db/db mouse model assessed as reduction in postprandial glucose level in hyperglycemia at 10 mg/kg, po measured 2 hrs post dose; type: functional; parameters: scale not given: the % may be the effect or the level left; in short: as §5
Mus musculus [19] = test: Antidiabetic activity in diabetic C57BL/KsJ db/db mouse model assessed as reduction in postprandial glucose level in hyperglycemia at 3 mg/kg, po measured 2 hrs post dose; type: functional; parameters: scale not given: the % may be the effect or the level left; in short: as §5
Mus musculus [20] = test: Antidiabetic activity in diabetic C57BL/KsJ db/db mouse model assessed as improvement in glucose tolerance in hyperglycemia at 25 mg/kg, po measured 2 hrs post dose; type: functional
Mus musculus [21] = test: Antidyslipidemic activity in diabetic C57BL/KsJ db/db mouse model assessed as reduction in plasma cholesterol level at 25 mg/kg, po qd for 10 days; type: functional; parameters: scale not given: the % may be the effect or the level left
In short: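 db/db mice (blood glucose 200−350, TG 170−250, cholesterol 170−250, HDL-C 32−40 mg/dL) dosed orally at 25 mg/kg daily for 10 days; retro-orbital blood taken on day 11 for plasma TG, cholesterol and HDL-C (and HDL-C/CHOL ratio); mean % change versus vehicle control, 5 mice per group; Student t test.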

Mus musculus [22] = test: Antihyperglycemic activity in diabetic C57BL/KsJ db/db mouse model assessed as improvement in glucose tolerance in hyperglycemia at 25 mg/kg, po qd for 10 days; type: functional
In short: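 Male/female C57BL/KsJ db/db mice, 12−18 weeks, 40−50 g, selected for glucose 200−350 mg/dL. Oral dosing daily for 10 days. OGTT on day 10 after an overnight fast: compound at −30 min, then 3 g/kg oral glucose at 0 min. Glucose read at 30, 60, 90 and 120 min. AUC taken versus vehicle, 5 mice per group.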

[23] = Oral bioavailability in Sprague-Dawley rat at 25 mg/kg by LC-MS/MS method; type: ADME, organism-based; details: in vivo; in short: as §2
[24] = Elimination half life in Sprague-Dawley rat at 25 mg/kg, po by LC-MS/MS method; type: ADME, organism-based; parameters: dose 25 mg/kg, route oral; details: in vivo, read-out: beta t1/2 (converted); in short: as §2
[25] = Volume of distribution in Sprague-Dawley rat at 2.5 mg/kg, iv by LC-MS/MS method; type: ADME, organism-based; parameters: dose 2.5 mg/kg, route intravenous; details: in vivo; in short: as §1
Rattus norvegicus [26] = test: AUC in Sprague-Dawley rat at 25 mg/kg, po by LC-MS/MS method; details: in vivo
Rattus norvegicus [27] = test: AUC in Sprague-Dawley rat at 2.5 mg/kg, iv by LC-MS/MS method; details: in vivo
Mus musculus [28] = test: Antidiabetic activity in diabetic C57BL/KsJ db/db mouse model assessed as reduction in postprandial glucose level in hyperglycemia at 50 mg/kg, po measured 2 hrs post dose; parameters: scale not given: the % may be the effect or the level left

MRT [1]: 13.5 h
clearance [2]: 62 mL/min/kg
CL/F [3]: 62.5 mL/min/kg
Cmax [4]: 70.3 ng/mL
bioavailability [23]: 27%
half-life [24]: 19.8 h
Vd [25]: 50.3 L/kg
AUC (Rattus norvegicus [26]): 1798.22 ng·h/mL
AUC (Rattus norvegicus [27]): 666 ng·h/mL
SMILES: CC(C)(C)NC[C@H](O)COc1ccc2c(=O)cc(-c3cc(OCc4ccccc4)cc(OCc4ccccc4)c3)oc2c1
Activity (Syrian golden hamster [5]): 7.38%
Activity (Syrian golden hamster [6]): 27.9%
Activity (Syrian golden hamster [7]): 68.4%
Activity (Syrian golden hamster [8]): 50.7%
Activity (Syrian golden hamster [9]): 76.3%
Activity (Syrian golden hamster [10]): 34.6%
Activity (Syrian golden hamster [11]): 39.8%
Activity (Syrian golden hamster [12]): 21.1%
Activity (Syrian golden hamster [13]): Dose-dependent effect
Activity (Syrian golden hamster [14]): 24.4%
Activity (Syrian golden hamster [15]): 21.2%
ED50 (Mus musculus [16]): 1.72 mg/kg
Activity (Mus musculus [17]): 38.3%
Activity (Mus musculus [18]): 28.8%
Activity (Mus musculus [19]): 22.1%
Activity (Mus musculus [20]): 44.6%
Activity (Mus musculus [21]): 30.7%
Activity (Mus musculus [22]): 38.8%
Activity (Mus musculus [28]): 39.1%
